PLK1 inh = blocks human PLK1 kinase activity; P53350; recombinant PLK1 kinase, TR-FRET peptide phosphorylation; inhibition, % at 10 µM; 97,000 tested, 0.53% active; AID 619;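 active = inhibition of 50% or more in the single-concentration screen; inactive = inhibition below 50%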
EphB4 antag = EphB4-ephrin-B2 interaction antagonism | 97,000 tested, 0.15% active | P54760 | EphB4 LBD / TNYL-RAW-Alexa532 peptide, fluorescence polarization | inhibition, % at 7 µM;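 active = inhibition above the screen-wide mean inhibition plus 3 SD, cut at about 15% in these data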
Target sequence (P54760 whole entry, looked up, the tested form may be a part): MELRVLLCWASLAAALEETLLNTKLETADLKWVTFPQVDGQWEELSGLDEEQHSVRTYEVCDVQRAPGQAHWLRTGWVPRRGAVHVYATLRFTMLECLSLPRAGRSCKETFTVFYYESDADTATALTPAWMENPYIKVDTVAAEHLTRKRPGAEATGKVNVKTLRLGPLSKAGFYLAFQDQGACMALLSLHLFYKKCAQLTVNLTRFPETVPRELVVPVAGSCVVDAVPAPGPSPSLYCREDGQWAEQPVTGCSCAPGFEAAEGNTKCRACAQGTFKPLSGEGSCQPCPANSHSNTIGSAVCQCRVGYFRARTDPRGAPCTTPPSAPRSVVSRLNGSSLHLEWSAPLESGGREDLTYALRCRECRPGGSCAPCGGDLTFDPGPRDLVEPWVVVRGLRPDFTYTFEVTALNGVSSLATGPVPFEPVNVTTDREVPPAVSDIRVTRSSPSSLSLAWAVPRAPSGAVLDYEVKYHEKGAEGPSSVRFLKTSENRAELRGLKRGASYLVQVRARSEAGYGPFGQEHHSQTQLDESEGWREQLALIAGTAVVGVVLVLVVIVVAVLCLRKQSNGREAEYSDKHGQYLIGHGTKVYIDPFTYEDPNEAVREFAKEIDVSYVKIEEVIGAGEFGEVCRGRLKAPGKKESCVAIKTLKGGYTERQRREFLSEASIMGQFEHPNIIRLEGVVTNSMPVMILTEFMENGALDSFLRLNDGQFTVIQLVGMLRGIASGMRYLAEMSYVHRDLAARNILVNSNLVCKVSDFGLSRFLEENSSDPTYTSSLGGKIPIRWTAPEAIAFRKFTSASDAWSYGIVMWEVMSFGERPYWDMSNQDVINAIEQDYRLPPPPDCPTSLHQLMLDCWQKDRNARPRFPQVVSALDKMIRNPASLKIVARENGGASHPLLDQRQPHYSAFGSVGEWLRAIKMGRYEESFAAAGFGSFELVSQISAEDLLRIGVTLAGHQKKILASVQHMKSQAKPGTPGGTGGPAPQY
PostGolgi ctrl = growth of the yeast control strain, post-Golgi counter-screen; 98,000 tested, 5% active; AID 738; inhibition, % at 10 µM; efflux-deficient yeast background strain, growth absorbance A615, 16 h
PostGolgi yeast = growth inhibition of a yeast mutant, post-Golgi transport screen | inhibition, % at 10 µM | AID 739 | 98,000 tested, 0.9% active | post-Golgi transport phenotypic cell assay;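 note: yeast cells grown in 1536-well plates; yeast grown about 18 h at 30C before absorbance read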
HIV Rev-RRE inh = disrupts HIV-1 Rev binding to RRE RNA; 97,000 tested, 0.79% active; P05866; Rev peptide-RRE RNA binding, FRET; inhibition, % at 8 µM;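 active = inhibition above the screen-wide mean plus 3 SD, cut at about 35% in these data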
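System: Cy5-labelled duplex RRE RNA binding fluorescein-labelled HIV Rev peptide; Signal: fluorescein-to-Cy5 FRET, 480 nm excitation; Also added: labelled Rev peptide; Compound: one concentration, 8 µM nominal; Buffer or medium: HEPES pH 7.5 salt buffer with EDTA; Read-out: % inhibition of FRET ratio versus controls; Schedule: 5 min preincubation and 15 min binding, 25 °C.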
PLK1 PBD inh = Plk1 (human) PBD binding inhibition. 97,000 tested, 0.13% active. Plk1 PBD phosphopeptide binding, fluorescence polarization. AID 693. inhibition, %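 (tested at about 20 µM)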; in the data active = inhibition above about 34%, passing the limit was not always enough
Numbers stand for hits; – = inactive; · = no result given; [ ] = remark or other dose. Rows were chosen to be rich in hits. Some 6.4% of all compounds tested hit in one or more screens of this group. Cut-off read from the data, not from the text of the source, unless noted: active = inhibition above about 30%; inactive = the rest.

SMILES	PLK1 inh	EphB4 antag	PostGolgi ctrl	PostGolgi yeast	HIV Rev-RRE inh	PLK1 PBD inh
O=C(Nc1ccc(F)cc1F)c1cc2n(n1)C(C(F)(F)F)C1CCCCC1N2 (centres undefined)	–	–	30	–	–	–
Cc1cccc(N2CCN(C(=O)c3cc4c(=O)n(C)c5ccccc5c4n3C)CC2)c1C	–	–	40	–	–	–
O=S(=O)(c1ccc2c(c1)OCCO2)N1CCN(Cc2ccc3c(c2)OCO3)CC1	–	–	31.4	–	–	–
CN1CC(=O)NC1=NC(=O)C12CC3CC(CC(C3)C1)C2	–	–	–	–	–	–
N#CC1=C(N)Oc2cc3c(cc2C1c1ccc(Cl)cc1)OCO3 (centres undefined)	–	–	30.0	–	–	–
CC(=O)Nc1ccc(NC(=O)c2ccccc2CC[N+](=O)[O-])cc1	–	–	–	–	–	–
COc1ccc(C2=CC(c3c(C)nn(-c4ccccc4)c3Cl)n3nnnc3N2)cc1OC (centres undefined)	–	–	–	–	50.9	–
CCOC(=O)N1CCN(S(=O)(=O)c2ccc(Br)s2)CC1	–	–	–	–	–	–
O=C(CSc1nnc(C2CCCCC2)n1Cc1ccccc1)NCc1ccco1	–	–	–	–	–	–
CC(C)c1cc(=O)oc2c3c4c(cc12)CCCN4CCC3	·	·	–	–	·	·
Cc1cc(NC(=O)c2ccc(Cn3nc(C)c(Br)c3C)o2)no1	–	–	–	–	–	–
CCOC(=O)c1c(N)nn(C(=O)C(C)(C)C)c1-c1ccccc1	–	–	–	–	–	–
CCNc1ccc(Br)cc(C(=O)/C=C/c2ccc(Cl)cc2Cl)c1=O	–	–	·	·	79[fluorescence artefact?]	–
Cc1cc([N+](=O)[O-])nn1CC(=O)NNC(=S)Nc1ccc(F)cc1	–	–	–	–	–	–
COc1ccccc1-c1c(C(F)(F)F)oc2cc(OC(=O)c3ccccc3[N+](=O)[O-])ccc2c1=O	–	–	31	–	–	–
O=C(O)c1ccccc1OCCOc1ccccc1C(=O)O	–	–	44	–	–	–
CC1=CC(C)(C)N(S(=O)(=O)c2ccc(F)cc2)c2ccccc21	–	–	–	–	–	–
CCc1ccc2[nH]c3nc(SCc4nnc(-c5ccc(C)cc5)o4)nnc3c2c1	–	–	·	·	–	–
CC(C)CC(c1nnnn1Cc1cccs1)N1CCN(c2nc3ccccc3s2)CC1 (centres undefined)	–	–	·	·	–	–
CC(=O)C1=C(N2CCCCC2)CCC1=O	–	–	32	–	–	–
O=c1[nH]c(NCCCO)nc2c1C1(CCCC1)Cc1ccccc1-2	·	·	–	–	·	·
CCOc1ccc(-c2cc(NC(=O)Cn3ncc4c3-c3ccccc3OC4)on2)cc1OCC	–	–	–	–	–	–
c1csc(CNCCCN2CCOCC2)c1	–	–	31.2	–	–	–
Cc1c(C(=O)Nc2ccc(Cl)cn2)oc2ccccc12	–	–	31	–	–	–
O=C(Nc1ccccc1-c1ccccc1)C12CC3CC(CC(C3)C1)C2	–	–	–	–	–	–
SMILES	PLK1 inh	EphB4 antag	PostGolgi ctrl	PostGolgi yeast	HIV Rev-RRE inh	PLK1 PBD inh
CC(C)C1Oc2ccccc2N(CC(=O)N(Cc2ccncc2)Cc2ccco2)C1=O (centres undefined)	–	–	·	·	–	–
O=C1CC(N2CCN(c3nc4ccccc4s3)CC2)C(=O)N1Cc1cccs1 (centres undefined)	–	–	101.8	92.5	–	–
CN(Cc1ccccc1)C1CC(=O)N(c2ccc(C(=O)O)cc2)C1=O (centres undefined)	–	–	42.4	–	–	–
COC(=O)c1sccc1NC(=O)Nc1cccc(Cl)c1Cl	–	–	34	–	–	–
CC1CCc2c(sc3ncnc(N4CCN(S(=O)(=O)c5cccc6nonc56)CC4)c23)C1 (centres undefined)	–	–	·	·	–	–
Cc1ccc(C2CC(C(F)(F)F)n3nc(C(=O)NCc4ccco4)cc3N2)cc1 (centres undefined)	–	–	32.1	–	–	–
CC1(C)CC(=O)C(/C=N/n2c(C(F)(F)F)nc3ccccc3c2=O)=C(O)C1	–	–	–	–	–	–
CC1(C)CC(=O)C2=C(C1)OC(N)=C(C#N)C2C1CC=CCC1 (centres undefined)	–	–	–	–	–	–
CC(=O)NC(=O)COC(=O)/C=C/c1c(C)nn(Cc2c(Cl)cccc2Cl)c1Cl	–	–	–	–	–	–
COc1cc(C2C(C#N)=C(N)Oc3cc(O)ccc32)cc2c1OCO2 (centres undefined)	·	·	–	–	·	·
FC(F)(F)c1cc(-c2ccco2)nc(NCCc2ccccc2)n1	–	–	–	–	–	–
COc1cccc(N(C(=O)CNC(=O)c2ccco2)C(C(=O)NC2CCCCC2)c2ccncc2)c1 (centres undefined)	–	–	37.9	–	–	–
CCOC(=O)C(C)Sc1nnc(Cc2cc(=O)[nH]c(=O)[nH]2)n1-c1ccc(OCC)cc1 (centres undefined)	–	–	–	–	–	–
CCCc1cc(C(=O)Cc2ccc(F)cc2)c(O)cc1O	–	–	51.8	–	–	–
CC1=C(C#N)C(=O)NC(C)(C)C1	–	–	36.6	–	–	–
Cc1ccc(-c2nc(C#N)c(NCCc3ccccn3)o2)cc1	–	–	32.8	–	–	–
CN1CCN(NC(=O)c2cc([N+](=O)[O-])cc([N+](=O)[O-])c2)CC1	–	–	–	–	–	–
CC(NC(=O)C(Cc1ccccc1)N1C(=O)C2C3CCC(C3)C2C1=O)c1ccccc1 (centres undefined)	–	–	32	–	–	–
COc1ccc(CCn2nnnc2C(CC(C)C)N2CCN(c3ncccn3)CC2)cc1OC (centres undefined)	–	–	–	–	–	–
Cc1onc(-c2ccccc2)c1C(=O)Nc1sc2c(c1C#N)CCC2	·	·	44	–	·	·
O=C(O)C1CCCN(S(=O)(=O)c2ccc(Br)cc2)C1 (centres undefined)	–	–	–	–	–	–
O=C(O)CCCC(=O)Nc1nc(-c2ccccc2)cs1	–	–	–	–	–	–
CC(C)CCn1c(SCc2ccc(Cl)cc2)nc2c1c(=O)[nH]c(=O)n2C	–	–	–	–	–	–
COc1ccc(OC)c(NC(=O)COC(=O)c2c3c(nc4ccccc24)CCCC3)c1	–	–	–	–	–	–
CCOC(=O)c1c(C)oc2c1c(C(c1ccccc1)N1CCOCC1)c(O)c1ccccc12 (centres undefined)	–	–	–	–	–	–
COC(=O)c1ccc(N2C(=O)CC(NCc3ccccc3)C2=O)cc1 (centres undefined)	–	–	–	–	–	–
COc1ccc(CCn2nnnc2C(C(C)C)N2CCN(c3ncccn3)CC2)cc1OC (centres undefined)	–	–	35	–	–	–
O=C(CC1SC(=O)N(Cc2cccc3ccccc23)C1=O)Nc1nccs1 (centres undefined)	–	–	33	–	–	–
CC(C)(NC(=O)N1CCOCC1)c1cccc(C(C)(C)NC(=O)N2CCOCC2)c1	–	–	·	·	–	–
CC(C)CC(c1nnnn1C(C)C)N1CCN(c2ccccc2)CC1 (centres undefined)	–	–	61	–	–	–
